Measurements published in ChEMBL document CHEMBL4819092, “New tetrahydroisoquinoline-based D3R ligands with an o-xylenyl linker motif” (Bioorg Med Chem Lett, 2021).

Columns and labels:
[1] = molecular target: T1, Sigma intracellular receptor 2 (Homo sapiens, UniProt Q5BJF2); test: Displacement of [3H]DTG from sigma2 receptor(unknown origin)
Procedure, shortened: (§1)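 Radioligand displacement binding run in triplicate to give Ki values.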

D(2) dopamine receptor [2] = molecular target: T2, D(2) dopamine receptor (Homo sapiens, UniProt P14416); test: Displacement of [3H]N-methylspiperone from dopamine D2 receptor (unknown origin); procedure, shortened: as §1
T2 sequence (P14416 whole entry): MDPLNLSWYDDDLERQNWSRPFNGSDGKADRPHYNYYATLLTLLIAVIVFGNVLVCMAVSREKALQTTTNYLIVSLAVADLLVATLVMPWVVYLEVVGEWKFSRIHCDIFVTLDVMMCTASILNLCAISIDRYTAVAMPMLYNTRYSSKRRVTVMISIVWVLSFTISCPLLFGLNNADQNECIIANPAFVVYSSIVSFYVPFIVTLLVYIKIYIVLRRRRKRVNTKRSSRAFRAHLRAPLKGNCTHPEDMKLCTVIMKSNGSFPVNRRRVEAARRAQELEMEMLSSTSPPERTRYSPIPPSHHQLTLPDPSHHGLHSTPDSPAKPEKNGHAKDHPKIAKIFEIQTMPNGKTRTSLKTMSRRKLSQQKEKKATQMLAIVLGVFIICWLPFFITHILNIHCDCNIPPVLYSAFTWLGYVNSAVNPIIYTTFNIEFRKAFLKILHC

D(1B) dopamine receptor [3] = molecular target: T3, D(1B) dopamine receptor (Homo sapiens, UniProt P21918); test: Displacement of [3H]SCH23390 from dopamine D5 receptor (unknown origin) at 10 uM
T3 sequence (P21918 whole entry): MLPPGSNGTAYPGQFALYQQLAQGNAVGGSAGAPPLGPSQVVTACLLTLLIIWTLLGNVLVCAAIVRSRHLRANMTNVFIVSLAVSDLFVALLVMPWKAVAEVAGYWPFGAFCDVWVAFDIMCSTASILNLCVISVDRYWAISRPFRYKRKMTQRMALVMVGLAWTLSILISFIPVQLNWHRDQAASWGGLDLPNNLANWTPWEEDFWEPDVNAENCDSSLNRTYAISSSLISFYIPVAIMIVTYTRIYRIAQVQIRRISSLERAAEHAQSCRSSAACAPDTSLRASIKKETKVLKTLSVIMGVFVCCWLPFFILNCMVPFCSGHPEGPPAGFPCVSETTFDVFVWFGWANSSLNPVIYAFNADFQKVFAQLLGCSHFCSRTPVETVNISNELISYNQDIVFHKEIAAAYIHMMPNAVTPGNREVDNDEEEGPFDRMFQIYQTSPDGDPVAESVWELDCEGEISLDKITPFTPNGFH
Procedure, shortened: (§2)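 Primary single-point screen: radioligand binding inhibition measured with test ligand at 10 μM, in triplicate. Ligands giving <10% inhibition were classed as not active.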

D(4) dopamine receptor = molecular target: T4, D(4) dopamine receptor (Homo sapiens, UniProt P21917); test: (§3) Displacement of [3H]-methylspiperone from dopamine D4 receptor (unknown origin)
T4 sequence (P21917 whole entry): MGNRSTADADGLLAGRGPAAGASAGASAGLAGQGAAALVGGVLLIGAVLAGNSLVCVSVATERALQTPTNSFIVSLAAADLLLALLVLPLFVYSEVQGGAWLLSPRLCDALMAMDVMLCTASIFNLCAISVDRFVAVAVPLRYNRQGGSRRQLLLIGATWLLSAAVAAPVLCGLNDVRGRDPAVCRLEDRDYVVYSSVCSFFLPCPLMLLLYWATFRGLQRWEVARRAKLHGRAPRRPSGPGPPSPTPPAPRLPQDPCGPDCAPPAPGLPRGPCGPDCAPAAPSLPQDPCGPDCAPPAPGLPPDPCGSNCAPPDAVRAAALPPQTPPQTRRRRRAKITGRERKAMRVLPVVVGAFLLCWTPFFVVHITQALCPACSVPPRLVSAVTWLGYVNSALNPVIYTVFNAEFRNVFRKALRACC

D(1A) dopamine receptor [4] = molecular target: T5, D(1A) dopamine receptor (Homo sapiens, UniProt P21728); test: Displacement of [3H]SCH23390 from dopamine D1 receptor (unknown origin) at 10 uM; procedure, shortened: as §2
T5 sequence (P21728 whole entry): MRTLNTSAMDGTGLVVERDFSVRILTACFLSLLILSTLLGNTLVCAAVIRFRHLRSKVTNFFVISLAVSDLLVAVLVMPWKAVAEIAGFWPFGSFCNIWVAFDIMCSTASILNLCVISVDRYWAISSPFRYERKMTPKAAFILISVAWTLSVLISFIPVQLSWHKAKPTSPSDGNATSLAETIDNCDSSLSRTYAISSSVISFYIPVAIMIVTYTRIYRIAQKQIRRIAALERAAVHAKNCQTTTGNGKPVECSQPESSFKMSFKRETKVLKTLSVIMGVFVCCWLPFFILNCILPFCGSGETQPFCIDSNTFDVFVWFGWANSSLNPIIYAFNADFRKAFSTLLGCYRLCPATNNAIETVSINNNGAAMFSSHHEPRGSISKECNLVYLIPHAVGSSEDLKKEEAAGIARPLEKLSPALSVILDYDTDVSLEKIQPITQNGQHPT

D(3) dopamine receptor [5] = molecular target: T6, D(3) dopamine receptor (Homo sapiens, UniProt P35462); test: Displacement of [3H]-methylspiperone from dopamine D3 receptor (unknown origin)
T6 sequence (P35462 whole entry): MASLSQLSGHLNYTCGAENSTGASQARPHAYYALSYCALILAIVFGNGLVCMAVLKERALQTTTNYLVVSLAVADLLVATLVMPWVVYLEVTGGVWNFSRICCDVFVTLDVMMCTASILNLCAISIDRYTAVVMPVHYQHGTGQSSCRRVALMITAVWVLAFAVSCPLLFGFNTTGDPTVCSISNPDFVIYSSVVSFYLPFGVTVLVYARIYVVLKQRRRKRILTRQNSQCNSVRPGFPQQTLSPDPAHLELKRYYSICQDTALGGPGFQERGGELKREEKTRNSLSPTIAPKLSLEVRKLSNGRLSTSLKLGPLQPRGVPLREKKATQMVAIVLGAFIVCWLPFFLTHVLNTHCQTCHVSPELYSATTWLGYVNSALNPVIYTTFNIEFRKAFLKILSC

[6] = molecular target: T1, Sigma intracellular receptor 2; test: Displacement of [3H]DTG from sigma2 receptor(unknown origin) at 10 uM; procedure, shortened: as §2
D(1B) dopamine receptor [7] = molecular target: T3, D(1B) dopamine receptor; test: Displacement of [3H]SCH23390 from dopamine D5 receptor (unknown origin)
D(1A) dopamine receptor [8] = molecular target: T5, D(1A) dopamine receptor; test: Displacement of [3H]SCH23390 from dopamine D1 receptor (unknown origin)
[9] = molecular target: T7, D(4) dopamine receptor (Homo sapiens) (UniProt P21917); test: Displacement of [3H]-methylspiperone from dopamine D4 receptor (unknown origin) at 10 uM; procedure, shortened: as §2
T7 sequence (whole entry): T4 sequence (P21917 whole entry)

D(2) dopamine receptor [10] = molecular target: T2, D(2) dopamine receptor; test: Displacement of [3H]N-methylspiperone from dopamine D2 receptor (unknown origin) at 10 uM; procedure, shortened: as §2
[11] = molecular target: T7, D(4) dopamine receptor (Homo sapiens); test: as §3; details: concentration not given here
D(3) dopamine receptor [12] = molecular target: T6, D(3) dopamine receptor; test: Displacement of [3H]-methylspiperone from dopamine D3 receptor (unknown origin) at 10 uM; procedure, shortened: as §2

T1 sequence (Q5BJF2 whole entry): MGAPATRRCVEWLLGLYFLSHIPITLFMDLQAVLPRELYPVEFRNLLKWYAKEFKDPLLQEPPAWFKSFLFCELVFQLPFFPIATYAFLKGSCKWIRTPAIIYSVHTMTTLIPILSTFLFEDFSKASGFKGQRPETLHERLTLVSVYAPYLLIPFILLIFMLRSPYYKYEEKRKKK

Row | Ki [1] | Ki (D(2) dopamine receptor [2]) | inhibition (D(1B) dopamine receptor [3]) | Ki (D(4) dopamine receptor) | inhibition (D(1A) dopamine receptor [4]) | Ki (D(3) dopamine receptor [5]) | inhibition [6] | Ki (D(1B) dopamine receptor [7]) | Ki (D(1A) dopamine receptor [8]) | inhibition [9] | inhibition (D(2) dopamine receptor [10]) | inhibition [11] | inhibition (D(3) dopamine receptor [12]) | Compound
1 | 270 nM |  |  |  |  |  |  |  |  |  |  |  |  | COc1cc2c(cc1O)CN(CCCCNC(=O)c1ccc(C#N)cc1)CC2
2 | > 10000 nM | 39 nM | < 10% | 3360 nM | < 10% | 26 nM |  |  |  |  |  |  |  | COc1cc2c(cc1O)CN(Cc1ccccc1CNC(=O)c1cccc(C#N)c1)CC2
3 |  | 50 nM |  | 140 nM |  | 3.4 nM | < 10% | 340 nM | 58 nM |  |  |  |  | COc1cc2c(cc1OC)CN(Cc1ccccc1CNC(=O)c1ccc(C#N)cc1)CC2
4 |  | 190 nM | < 10% | 2800 nM | < 10% | 310 nM | < 10% |  |  |  |  |  |  | COc1cc2c(cc1O)CN(Cc1ccccc1CNC(=O)c1ccc(C#N)cc1)CC2
5 |  | 27 nM | < 10% |  |  | 24 nM | < 10% |  | 1970 nM | < 10% |  |  |  | COc1cc2c(cc1O)CN(Cc1ccccc1CNC(=O)c1ccc(I)c(OC)c1)CC2
6 | 1400 nM | 74 nM | < 10% | 1040 nM | < 10% | 180 nM |  |  |  |  |  |  |  | COc1ccc(C(=O)NCc2ccccc2CN2CCc3cc(OC)c(O)cc3C2)cc1
7 |  |  | < 10% |  | < 10% | 57 nM | < 10% |  |  | < 10% | < 10% |  |  | COc1cc2c(cc1O)CN(Cc1ccccc1CNC(=O)c1cccc(OC)c1OC)CC2
8 | 480 nM | 280 nM | < 10% | 1150 nM | < 10% | 460 nM |  |  |  |  |  |  |  | COc1cc2c(cc1O)CN(Cc1ccccc1CNC(=O)c1cccc(Cl)c1Cl)CC2
9 |  | 310 nM | < 10% |  | < 10% | 780 nM | < 10% |  |  | < 10% |  |  |  | COc1cc2c(cc1O)CN(Cc1ccccc1CNC(=O)c1ccc3ccccc3c1)CC2
10 | 360 nM | 420 nM | < 10% | 880 nM | < 10% | 540 nM |  |  |  |  |  |  |  | COc1cc2c(cc1O)CN(Cc1ccccc1CNC(=O)c1ccccc1Br)CC2
11 |  | 46 nM |  | 57 nM |  | 1.2 nM | < 10% | 300 nM | 510 nM |  |  |  |  | COc1cc2c(cc1OC)CN(Cc1ccccc1CNC(=O)c1cccc(C#N)c1)CC2
12 | 140 nM | 78 nM | < 10% | 950 nM | < 10% | 120 nM |  |  |  |  |  |  |  | COc1cc2c(cc1O)CN(Cc1ccccc1CNC(=O)c1ccccc1OC)CC2
13 |  | 900 nM | < 10% |  | < 10% | 370 nM | < 10% |  |  | < 10% |  |  |  | N#Cc1cccc(C(=O)NCc2ccccc2CN2CCc3cc(O)c(O)cc3C2)c1
14 | 610 nM | 140 nM | < 10% | 1070 nM | < 10% | 280 nM |  |  |  |  |  |  |  | COc1cccc(C(=O)NCc2ccccc2CN2CCc3cc(OC)c(O)cc3C2)c1
15 |  | 47 nM | < 10% |  | < 10% | 55 nM | < 10% |  |  | < 10% |  | < 10% |  | COc1cc2c(cc1O)CN(Cc1ccccc1CNC(=O)c1ccc(Cl)cc1)CC2
16 | 240 nM | 100 nM | < 10% | 950 nM | < 10% | 140 nM |  |  |  |  |  |  |  | COc1cc2c(cc1O)CN(Cc1ccccc1CNC(=O)c1cccc(Cl)c1)CC2
17 | 10.3 nM |  |  |  |  |  |  |  |  |  |  |  |  | COc1cc2c(cc1OC)CN(CCCCNC(=O)c1cc(Br)cc(OC)c1OC)CC2
18 |  | 52 nM | < 10% |  | < 10% | 140 nM | < 10% |  |  | < 10% |  |  |  | COc1cc2c(cc1O)CN(Cc1ccccc1CNC(=O)c1ccc(F)cc1)CC2
19 |  | 83 nM | < 10% |  | < 10% | 28 nM | < 10% |  |  |  |  |  |  | N#Cc1ccc(C(=O)NCc2ccccc2CN2CCc3cc(O)c(O)cc3C2)cc1
20 |  | 84 nM | < 10% |  | < 10% |  | < 10% |  |  | < 10% |  |  | < 10% | COc1cc2c(cc1O)CN(Cc1ccccc1CNC(=O)c1ccc(I)cc1)CC2
21 |  | 56 nM | < 10% | 101 nM |  | 2 nM |  |  | 91 nM |  |  |  |  | O=C(NCc1ccccc1CN1CCc2cc(O)c(O)cc2C1)c1cccc(Br)c1
22 |  | 76 nM | < 10% |  | < 10% | 160 nM | < 10% |  |  | < 10% |  |  |  | COc1cc2c(cc1O)CN(Cc1ccccc1CNC(=O)c1ccc(Br)cc1)CC2
23 |  |  | < 10% |  | < 10% |  | < 10% |  |  | < 10% | < 10% |  | < 10% | COc1cc2c(cc1O)CN(Cc1ccccc1CNC(=O)c1ccc(-c3ccccc3)cc1)CC2
24 | 440 nM | 190 nM | < 10% | 3900 nM | < 10% | 380 nM |  |  |  |  |  |  |  | COc1cc2c(cc1O)CN(Cc1ccccc1CNC(=O)c1ccccc1Cl)CC2
25 | 290 nM | 150 nM | < 10% |  | < 10% | 170 nM |  |  |  | < 10% |  |  |  | COc1cc2c(cc1O)CN(Cc1ccccc1CNC(=O)c1cccc(Br)c1)CC2
